Bioassay records as filed in PubChem.
M5 PAM = potentiates acetylcholine response at human M5 receptor | P08912 | CHO-K1 hM5, Fluo-8 calcium, ACh EC20 PAM; 0% = ACh EC20, 100% = ACh EC100 | activation, % at 3 µM | 360,000 compounds, 0.3% hits;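 active = activation above the run cutoff, the mean activation of all test compounds plus 3 SD, cut at about 18% in these data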
Target sequence (P08912 whole entry, looked up): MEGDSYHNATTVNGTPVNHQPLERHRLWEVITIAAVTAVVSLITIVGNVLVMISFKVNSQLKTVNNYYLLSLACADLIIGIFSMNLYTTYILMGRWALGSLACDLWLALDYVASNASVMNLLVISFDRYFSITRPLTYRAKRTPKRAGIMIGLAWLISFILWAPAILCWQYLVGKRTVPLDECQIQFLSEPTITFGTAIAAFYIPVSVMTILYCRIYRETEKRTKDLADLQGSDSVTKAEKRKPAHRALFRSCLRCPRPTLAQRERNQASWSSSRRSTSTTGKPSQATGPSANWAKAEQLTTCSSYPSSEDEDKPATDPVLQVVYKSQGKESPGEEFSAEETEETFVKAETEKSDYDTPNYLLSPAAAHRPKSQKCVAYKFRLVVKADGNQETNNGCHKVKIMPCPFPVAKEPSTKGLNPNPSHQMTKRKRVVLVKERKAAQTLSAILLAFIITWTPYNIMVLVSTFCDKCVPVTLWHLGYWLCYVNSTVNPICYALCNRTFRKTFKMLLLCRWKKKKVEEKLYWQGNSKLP
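Replicates: One well per compound, no replicates | System: Human M5 receptor in CHO-K1 cells | Benchmarks: Low control EC20 acetylcholine (0%), high control EC100 acetylcholine (100%) | Probe or stimulus: Acetylcholine, EC20 level | Times: Fluo-8 loading 80 min at 37 °C plus 30 min room temperature | Signal: Intracellular calcium via Fluo-8 fluorescence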
CHRM5 agonist = agonists of human muscarinic M5 receptor (CHRM5). AID 624037. P08912. 360,000 compounds, 0.19% hits. activation, % at 3 µM. CHO-K1 hM5 cells, Fluo-8 calcium fluorescence; 0% DMSO wells, 100% maximal acetylcholine response;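 active = activation above the run's mean over test compounds plus 3 SD, cut at about 23% in these data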;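 also: signal is peak over basal fluorescence ratio across the kinetic read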
CHRM4 antagonist = antagonists of human muscarinic M4 receptor (CHRM4); P08173; inhibition, % at 3 µM; CHO-hM4 cells, ACh EC80, Fluo-8 calcium fluorescence; 360,000 compounds, 0.73% hits;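 active = inhibition above its plate's cutoff, the mean inhibition of sample wells plus 3 SD, cut at about 27% in these data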;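 also: 0% = acetylcholine EC80 with DMSO and 100% = DMSO without agonist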
M4 PAM = potentiates acetylcholine response at human M4 receptor. P08173. CHO-K1 hM4/Gqi5, Fluo-8 calcium fluorescence, ACh EC20; 0% = ACh EC20, 100% = maximal ACh. activation, % at 3 µM. 360,000 compounds, 0.4% hits. AID 624126;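 active = activation above its plate's cutoff, the mean activation of sample wells plus 3 SD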
CHRM5 antagonist = antagonists of human muscarinic M5 receptor (CHRM5). P08912. CHO-hM5 cells, Fluo-8 calcium fluorescence, ACh EC80. inhibition, % at 3 µM. 360,000 compounds, 0.59% hits. AID 624040;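 active = inhibition above a per-plate cutoff, the mean of that plate's test compounds plus 3 SD, cut at about 27% in these data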;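 also: 0% = acetylcholine EC80 with DMSO and 100% = DMSO without agonist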
CHRM4 agonist = agonists of human muscarinic M4 receptor (CHRM4). CHO-K1 hM4/Gqi5, Fluo-8 calcium fluorescence; vehicle 0%, full acetylcholine response 100%. activation, % at 3 µM. 360,000 compounds, 0.14% hits. AID 624127;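 active = activation above the run mean over all test wells plus 3 SD, cut at about 32% in these data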;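 also: peak over basal fluorescence ratio per well then scaled between controls; 0% = DMSO wells and 100% = acetylcholine at EC100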
Numbers without * were called inactive; ! = a repeat was not active. Compounds with a hit are over-represented: about 1.8% of the library has one in this group of screens.

SMILES	M5 PAM	CHRM5 agonist	CHRM4 antagonist	M4 PAM	CHRM5 antagonist	CHRM4 agonist
CCC(=O)Nc1nc2c(c(=O)[nH]1)CCCC2	6.7	-4.1	-17.1	5.4	-2.3	0.6
Cc1c(NS(=O)(=O)c2cc(C(=O)NCCN(C)C)ccc2Cl)c(=O)n(-c2ccccc2)n1C	1.9	-2.4	4.5	-2.5	0.6	0.4
CCCn1cc(SCC(=O)Nc2ccc3c(c2)OCO3)c2ccccc21	-19.5	28.5*	-11.1	-4.6	5.4	5.2
CN(Cc1ccccc1)c1nc2c(c(=O)n(C)c(=O)n2C)n1CCCc1ccccc1	-16.3	-4.5	26.8*	-9.6	13.3	3.1
O=C(O)c1cccc(S(=O)(=O)NCCC(c2ccccc2)c2ccccc2)c1	11.8	-6.5	-25.9	23.0*	0.5	1.4
O=C(N/N=C/c1c(Nc2cccc(C(F)(F)F)c2)nc2ccccn2c1=O)c1ccccc1[N+](=O)[O-]	3.3	2.6	-8.7	1.3	-4.2	-0.1
N#CCCN1CCCc2cc(N=Nc3ccc(C(F)(F)F)cc3)ccc21	20.0*	-2.8	7.0	1.6	-2.9	0.7
CN(C)c1ccc(NC(=O)CN2CCC(NC(=O)C3CCCCC3)CC2)cc1	6.1	-0.8	-0.5	4.9	-4.0	1.1
C=CCOc1ccccc1CN1CCC(Cc2ccccc2)CC1	-8.7	-13.3	12.2	-10.8	10.7	4.2
Cc1nn(-c2cc(C(F)(F)F)ccc2Cl)c2nc(C(Cl)(Cl)Cl)[nH]c(=O)c12	19.4*	13.5	5.6	-7.7	3.8	1.1
NC(=O)c1ccccc1N/C=C/C(=O)c1ccc(F)cc1	2.0	-6.7	-18.9	2.1	-4.9	1.6
OCCN1CCN(CC/C=C2/c3ccccc3Sc3ccc(C(F)(F)F)cc32)CC1	-6.2	0.8	4.2	-13.4	8.7	7.5
O=C1Nc2ccc(Br)cc2/C1=C/C(=O)c1ccc2c(c1)OCO2	4.2	33.8*	46.9*	-28.6	22.3	5.2
Cn1nc(C(F)(F)F)c(/C=N/OC(=O)c2ccccc2)c1SCc1ccccc1Cl	-11.3	-5.3	30.0*	-24.3	3.8	-0.9
O=C1C2C3C=CC(CC3)C2C(=O)N1c1ccccc1 (stereo not given)	0.9	-2.5	-1.5	1.0	0.3	1.3
CCN(C(=O)CN(C1=NC2CS(=O)(=O)CC2S1)c1ccc(OC)cc1)c1cccc(C)c1 (stereo not given)	-1.4	1.0	0.0	-1.6	1.1	-0.3
O=[N+]([O-])c1ccc(C2=NN(c3ccccc3)C(c3ccco3)C2)cc1 (stereo not given)	-31.0	213.6*	37.5*	-33.8	76.9*	41.1*
COc1cccc(S(=O)(=O)Nc2cccc(C(=O)N3CCCC3)c2)c1	-1.2	-2.6	-2.2	-0.8	5.5	0.0
Cc1cc(=O)n2nc(N3CCCC(C(=O)N4CCc5ccccc54)C3)sc2n1 (stereo not given)	-14.0	-7.9	31.8*	-18.1	6.1	-1.5
O=C(Nc1ccccc1-c1ccccc1)C1CCC1	-0.4	-3.7	-8.9	1.7	2.0	53.7*
Cc1c(O)cccc1C(=O)N[C@@H](CSc1ccccc1)[C@H](O)CN1C[C@H]2CCCC[C@H]2C[C@H]1C(=O)NC(C)(C)C	-20.5	97.5*!	-3.2	-13.8	84.7*!	44.0*!
COc1ccc(CC(N)c2csc(NC(=O)c3cc(C(C)(C)C)oc3C)n2)cc1 (stereo not given)	1.5	-1.9	5.7	-2.0	2.0	18.5
Cc1nnc(SCc2nnc(-c3cccs3)o2)n1Cc1ccccc1	-2.3	-0.6	0.5	1.3	7.0	1.6
CC(=O)c1cc(CN2CCC(n3nccc3NC(=O)c3ccccc3)CC2)cs1	-10.3	-4.4	10.1	-5.3	23.1	0.0
O=C(/C=C/[C@H]1O[C@@H](n2cnc3c(NC(=O)c4ccccc4)ncnc32)[C@H](O)[C@@H]1O)NCc1ccc2c(c1)OCO2	-1.1	2.9	-6.1	2.7	-0.7	-0.1
SMILES	M5 PAM	CHRM5 agonist	CHRM4 antagonist	M4 PAM	CHRM5 antagonist	CHRM4 agonist
COc1cccc(CN(C)C(=O)c2ccc(Cl)c(S(=O)(=O)N3CCCCCC3)c2)c1OC	-20.6	-2.1	2.4	-5.0	12.2	11.4
O=C(CCl)N(c1ccccc1)c1c[nH]c2ccccc12	-3.5	-4.6	0.1	1.9	-2.1	1.8
CNC(=O)c1cc(Oc2ccc(NC(=O)c3[nH]c(-c4ccccc4)c4c3C(=O)N(C)C4=O)cc2)ccn1	6.7	1.8	-11.0	23.1*	-3.8	0.8
CCN(CC)CCOC(=O)C(c1ccccc1)c1ccccc1	-18.1	-1.4	53.8*	-17.4	97.7*	1.7
Cc1cc2c(cc1C)-c1nnnn1C(N1CCCCC1)C(=O)N2 (stereo not given)	-5.1	-6.0	7.2	-3.5	4.1	1.5
Cn1ncc(Br)c1NC(=O)Nc1ccc(OC(F)(F)F)cc1	-21.1	4.1	-5.7	-20.0	26.9*	14.4
O=C(Nc1cccc(C(=O)Nc2ccc(Br)cc2)c1)c1ccccc1	-23.9	-2.0	17.0	-11.7	30.8*	19.6
CC(c1ccon1)N(C)C(=O)c1cccc(OC2CCN(S(C)(=O)=O)CC2)c1 (stereo not given)	-1.0	0.4	-0.5	-0.4	-0.8	2.1
CNC(=O)CN(c1cc(OCCOC)c(Cl)cc1Cl)S(=O)(=O)c1ccc(OC)cc1	-0.3	0.5	-1.4	-0.6	1.0	1.0
O=C(O)CCC(=O)NNC(=O)COc1cccc(Cl)c1	21.0*	0.3	4.9	6.0	12.8	0.5
CCOC(=O)/C(C(=Nc1ccccc1)Nc1ccccc1)=C(\C)O	-1.4	3.1	-8.6	4.3	-0.9	-0.7
CCc1nnc(NC(=O)c2cc(-c3ccco3)nc3ccccc23)s1	13.9	0.8	-7.7	4.2	-4.7	1.1
CCCNC(=O)C1(C)CCCN(Cc2cc(-c3ccccc3)n(C)n2)C1 (stereo not given)	1.6	0.1	-9.1	1.7	-5.4	0.9
Cn1nc(C(C)(C)C)cc1C(=O)NCc1ccc2c(c1)OCO2	-10.6	5.4	9.8	-8.8	29.4*	12.7
CCc1nnc(NC(=O)c2ccncc2)s1	19.8*	-3.6	-5.3	18.2*	-6.7	0.0
CN(C/C=C/c1ccccc1[N+](=O)[O-])Cc1ccccc1	-17.8	-21.7	35.3*	-14.6	11.3	0.3
O=C(c1ccccc1)c1ccc2nc(-c3ccc(NC(=O)c4ccccc4Br)cc3)[nH]c2c1	-11.3	0.9	28.1*	-22.1	12.5	7.3
OC(c1ccccc1)C(NCc1ccccc1)c1ccccc1 (stereo not given)	-4.9	1.8	-14.2	-1.9	11.2	2.7
Cc1ccc(NC(=O)C2(C)CCN2Cc2csc3ccccc23)cc1 (stereo not given)	-17.7	-4.0	45.9*	-13.6	6.9	-0.5
CC(C)N1CCN(c2ccncc2S(=O)(=O)N2CCCCC2)CC1	-20.1	-3.1	24.0	-10.6	65.5*	0.0
